Broadly, the IC50 is the concentration that inhibits the measured activity by half. Low values mean higher potency, high ones lower potency.

The record followed here is ChEMBL document CHEMBL1143195, “Novel sulfonanilide analogs decrease aromatase activity in breast cancer cells: synthesis, biological evaluation, and ligand-based pharmacophore identification” (J Med Chem, 2008).

The source made the active and inactive calls. The rule behind the calls is not given here. A value given as a limit tells only on which side of the number the result lay.

The subject of the first assay is SK-BR-3. In words: Cytotoxicity against human SKBR3 cells by diphenylamine DNA assay.
Settings: not given
The class given is functional, cell-based.
For `Cc1ccc(C)c(COc2cc([N+](=O)[O-])ccc2N(C)S(C)(=O)=O)c1`, the outcome was Active.
On to `CC(C)c1ccc(COc2cc([N+](=O)[O-])ccc2N(C)S(C)(=O)=O)cc1`, for which the result was Active.

The target in the next assay is T1, Aromatase (Homo sapiens, UniProt P11511).
T1 sequence (P11511 whole entry): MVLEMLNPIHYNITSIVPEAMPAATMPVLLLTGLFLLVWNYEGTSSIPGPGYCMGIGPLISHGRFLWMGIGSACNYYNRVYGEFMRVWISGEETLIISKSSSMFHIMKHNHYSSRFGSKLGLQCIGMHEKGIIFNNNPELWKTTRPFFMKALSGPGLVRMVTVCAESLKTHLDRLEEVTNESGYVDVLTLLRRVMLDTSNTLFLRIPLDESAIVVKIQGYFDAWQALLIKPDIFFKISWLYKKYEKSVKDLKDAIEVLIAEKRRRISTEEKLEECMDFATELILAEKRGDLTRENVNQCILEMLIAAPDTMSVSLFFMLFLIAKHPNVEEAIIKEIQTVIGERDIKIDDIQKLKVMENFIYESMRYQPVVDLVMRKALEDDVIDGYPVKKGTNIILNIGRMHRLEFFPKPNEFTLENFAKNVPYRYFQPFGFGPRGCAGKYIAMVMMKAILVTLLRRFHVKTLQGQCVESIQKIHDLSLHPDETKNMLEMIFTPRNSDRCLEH
In words: Inhibition of aromatase in human SKBR3 cells by tritiated water release assay. The class given is cell-based. Particulars: sk-br-3. The method in brief: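 Subconfluent SK-BR-3 cells were switched to defined DMEM/F12 (human albumin, transferrin, insulin) and treated 24 h at five concentrations in triplicate (0.1% DMSO vehicle). They were then incubated 3 h with 100 nM [1β-3H]-androstenedione. TCA-precipitated medium was chloroform-extracted and charcoal-treated, and 3H2O counted as pmol/h/10^6 cells, normalized by DNA assay. IC50 was taken from sigmoidal dose–response fits.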
As to `CC(C)Oc1cc([N+](=O)[O-])ccc1N(C)S(C)(=O)=O`, the 50% inhibitory concentration (IC50) worked out at 2810 nM.
As for `CN(c1ccc(NC(=O)c2ccc3ccccc3c2)cc1OCc1ccccc1)S(C)(=O)=O`, the IC50 was 1070 nM.
`CN(c1ccc([N+](=O)[O-])cc1OCc1ccc([N+](=O)[O-])cc1)S(C)(=O)=O` returned an IC50 of 490 nM.
Same read-out and setting: as for `CCCCCCCCCOc1cc([N+](=O)[O-])ccc1NS(C)(=O)=O`, the figure is 910 nM; as for `CN(c1ccc([N+](=O)[O-])cc1OCc1ccc(Br)cc1)S(C)(=O)=O`, 330 nM.
Same read-out and setting: as for `CN(c1ccc(NC(=O)C2CCCCC2)cc1OCc1ccccc1)S(C)(=O)=O`, the figure is 250 nM; as for `CS(=O)(=O)Nc1ccc([N+](=O)[O-])cc1OCc1ccc2ccccc2c1`, 2170 nM; as for `CS(=O)(=O)Nc1ccc([N+](=O)[O-])cc1OC1CCCC1`, 870 nM.
Regarding `CC(=O)Nc1ccc([N+](=O)[O-])cc1OCc1ccccc1`, inhibition was half-maximal at 1180 nM (IC50).
The same measure, in the same setting: as for `O=C(Nc1ccc([N+](=O)[O-])cc1OCc1ccccc1)c1ccc([N+](=O)[O-])cc1`, the figure is more than 25000 nM.
In turn, `CS(=O)(=O)Nc1ccc([N+](=O)[O-])cc1OCc1ccccc1-c1ccccc1` gave an IC50 of 260 nM.
Same read-out and setting: as for `CN(c1ccc([N+](=O)[O-])cc1OCc1ccc(F)cc1)S(C)(=O)=O`, the figure is 1780 nM.
Same read-out and setting: the figure for `CCCOc1cc([N+](=O)[O-])ccc1N(C)S(C)(=O)=O` is 760 nM; for `N#Cc1ccc(C(=O)Nc2ccc([N+](=O)[O-])cc2OCc2ccccc2)cc1` it is more than 25000 nM.
Turning to `COc1ccc(COc2cc([N+](=O)[O-])ccc2N(C)S(C)(=O)=O)cc1`, 470 nM corresponded to half-maximal inhibition (IC50).
The compound `CC(C)c1ccc(COc2cc([N+](=O)[O-])ccc2NS(C)(=O)=O)cc1` registered an IC50 of 7450 nM.
Still for that read-out and setting: as for `CN(c1ccc([N+](=O)[O-])cc1OCc1ccc(-c2ccccc2)cc1)S(C)(=O)=O`, the figure is 650 nM; as for `CN(c1ccc(NC(=O)c2ccc(Cl)c([N+](=O)[O-])c2)cc1OCc1ccccc1)S(C)(=O)=O`, 690 nM; as for `COc1ccc(COc2cc([N+](=O)[O-])ccc2NS(C)(=O)=O)cc1`, 7820 nM.
In the case of `CS(=O)(=O)Nc1ccc([N+](=O)[O-])cc1OCCc1ccccc1`, the IC50 worked out at 230 nM.
The same measure, in the same setting: as for `CC(=O)Nc1ccc(N(C)S(C)(=O)=O)c(OCc2ccccc2)c1`, the figure is 16700 nM; as for `CCCOc1cc([N+](=O)[O-])ccc1NS(C)(=O)=O`, 2510 nM; as for `CN(c1ccc([N+](=O)[O-])cc1OCc1ccccc1-c1ccccc1)S(C)(=O)=O`, 330 nM.
On the same count and under the same terms, as for `CN(c1ccc([N+](=O)[O-])cc1OC1CCCC1)S(C)(=O)=O`, the figure is 440 nM; as for `CN(c1ccc(N)cc1OCc1ccccc1)S(C)(=O)=O`, 1100 nM.
Same read-out and setting: as for `CN(c1ccc([N+](=O)[O-])cc1OCCc1ccccc1)S(C)(=O)=O`, the figure is 520 nM; as for `CCCCCCCCCOc1cc([N+](=O)[O-])ccc1N(C)S(C)(=O)=O`, 3960 nM; as for `CC(C)Oc1cc([N+](=O)[O-])ccc1NS(C)(=O)=O`, 5870 nM.
As to `CS(=O)(=O)Nc1ccc([N+](=O)[O-])cc1OCc1ccc(Cl)cc1`, the IC50 came out at 290 nM.
Take `CN(c1ccc([N+](=O)[O-])cc1OCc1cccc2ccccc12)S(C)(=O)=O`: the IC50 came out at 1170 nM.
On the same count and under the same terms, the figure for `CN(c1ccc(NC(=O)c2ccc(-c3ccccc3)cc2)cc1OCc1ccccc1)S(C)(=O)=O` is 120 nM.
Still for that read-out and setting: the figure for `CCCCCCOc1cc([N+](=O)[O-])ccc1N(C)S(C)(=O)=O` is 4490 nM; for `Cc1ccc(COc2cc([N+](=O)[O-])ccc2N(C)S(C)(=O)=O)cc1` it is 2330 nM.
Still for that read-out and setting: the figure for `CS(=O)(=O)Nc1ccc([N+](=O)[O-])cc1OCc1ccccc1` is 2140 nM.
`CS(=O)(=O)Nc1ccc([N+](=O)[O-])cc1OC1CCCCC1` [NS-398] had an IC50 of 680 nM.
Still for that read-out and setting: as for `CS(=O)(=O)Nc1ccc([N+](=O)[O-])cc1OCc1ccc(-c2ccccc2)cc1`, the figure is 850 nM; as for `CN(c1ccc(NC(=O)c2ccc(Cl)c(Cl)c2)cc1OCc1ccccc1)S(C)(=O)=O`, 690 nM; as for `CCCCCCOc1cc([N+](=O)[O-])ccc1NS(C)(=O)=O`, 2670 nM.
Same read-out and setting: the figure for `O=C(Nc1ccc([N+](=O)[O-])cc1OCc1ccccc1)c1ccc(Cl)c([N+](=O)[O-])c1` is more than 25000 nM; for `Cc1ccc(C)c(COc2cc([N+](=O)[O-])ccc2NS(C)(=O)=O)c1` it is 370 nM.
Regarding `CN(c1ccc([N+](=O)[O-])cc1OCc1ccc2ccccc2c1)S(C)(=O)=O`, the midpoint of inhibition, the IC50, lay at 2680 nM.
For `Cc1ccc(S(=O)(=O)Nc2ccc([N+](=O)[O-])cc2OCc2ccccc2)cc1`, the IC50 amounted to 17400 nM.
Same read-out and setting: as for `CN(c1ccc([N+](=O)[O-])cc1OCc1ccccc1)S(C)(=O)=O`, the figure is 810 nM; as for `O=C(Nc1ccc([N+](=O)[O-])cc1OCc1ccccc1)c1ccc2ccccc2c1`, more than 25000 nM.
Same read-out and setting: the figure for `Cc1ccc(COc2cc([N+](=O)[O-])ccc2NS(C)(=O)=O)cc1` is 1750 nM; for `CN(c1ccc([N+](=O)[O-])cc1OC1CCCCC1)S(C)(=O)=O` it is 470 nM.
On the same count and under the same terms, the figure for `O=C(Nc1ccc([N+](=O)[O-])cc1OCc1ccccc1)c1ccc(-c2ccccc2)cc1` is more than 25000 nM.
On to `CCC(CC)Oc1cc([N+](=O)[O-])ccc1NS(C)(=O)=O`, for which the IC50 turned out to be 300 nM.
On the same count and under the same terms, the figure for `CS(=O)(=O)Nc1ccc([N+](=O)[O-])cc1OCc1ccc(F)cc1` is 580 nM; for `CN(c1ccc(NC(=O)c2ccccc2)cc1OCc1ccccc1)S(C)(=O)=O` it is 1770 nM; for `O=C(Nc1ccc([N+](=O)[O-])cc1OCc1ccccc1)C1CCCCC1` it is more than 25000 nM.
In turn, `O=C(Nc1ccc([N+](=O)[O-])cc1OCc1ccccc1)c1cccc([N+](=O)[O-])c1` showed an IC50 of more than 25000 nM.
Same read-out and setting: as for `CN(c1ccc(NC(=O)c2ccc(C#N)cc2)cc1OCc1ccccc1)S(C)(=O)=O`, the figure is 440 nM.
`CS(=O)(=O)Nc1ccc([N+](=O)[O-])cc1OCc1ccc([N+](=O)[O-])cc1` yielded a half-inhibitory concentration (IC50) of 400 nM.
Regarding `O=C(Nc1ccc([N+](=O)[O-])cc1OCc1ccccc1)c1ccccc1`, the IC50 was more than 25000 nM.
On the same count and under the same terms, the figure for `CS(=O)(=O)Nc1ccc([N+](=O)[O-])cc1OCc1ccc(Br)cc1` is 5850 nM; for `CN(c1ccc([N+](=O)[O-])cc1OCC1CCCCC1)S(C)(=O)=O` it is 960 nM.
As to `CCC(CC)Oc1cc([N+](=O)[O-])ccc1N(C)S(C)(=O)=O`, inhibition was half-maximal at 230 nM (IC50).
Same read-out and setting: the figure for `O=C(Nc1ccc([N+](=O)[O-])cc1OCc1ccccc1)c1ccc(Cl)c(Cl)c1` is more than 25000 nM; for `CS(=O)(=O)Nc1ccc([N+](=O)[O-])cc1OCc1cccc2ccccc12` it is 5740 nM.
`CN(c1ccc([N+](=O)[O-])cc1OCc1ccc(Cl)cc1)S(C)(=O)=O` gave an IC50 of 2400 nM.
`CS(=O)(=O)Nc1ccc([N+](=O)[O-])cc1OCC1CCCCC1` registered an IC50 of 1210 nM.
Regarding `O=[N+]([O-])c1ccc(S(=O)(=O)Nc2ccc([N+](=O)[O-])cc2OCc2ccccc2)cc1`, the concentration for half-maximal inhibition (IC50) worked out at 2170 nM.
